Laboratory results as given in ChEMBL document CHEMBL3588770, “Novel spirohydantoin derivative as a potent multireceptor-active antipsychotic and antidepressant agent” (Bioorg Med Chem, 2015).

biological target: D(2) dopamine receptor (Rattus norvegicus, UniProt P61169); experiment: Displacement of [3H]spiperone from D2 receptor in rat striatum by liquid scintillation counting analysis
Outline: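 Rat striatal membranes with [3H]-spiperone. Compounds were tested in triplicate at 7–8 concentrations (10⁻¹¹–10⁻⁴). Ki values were calculated.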

Sequence of D(2) dopamine receptor (P61169 whole entry): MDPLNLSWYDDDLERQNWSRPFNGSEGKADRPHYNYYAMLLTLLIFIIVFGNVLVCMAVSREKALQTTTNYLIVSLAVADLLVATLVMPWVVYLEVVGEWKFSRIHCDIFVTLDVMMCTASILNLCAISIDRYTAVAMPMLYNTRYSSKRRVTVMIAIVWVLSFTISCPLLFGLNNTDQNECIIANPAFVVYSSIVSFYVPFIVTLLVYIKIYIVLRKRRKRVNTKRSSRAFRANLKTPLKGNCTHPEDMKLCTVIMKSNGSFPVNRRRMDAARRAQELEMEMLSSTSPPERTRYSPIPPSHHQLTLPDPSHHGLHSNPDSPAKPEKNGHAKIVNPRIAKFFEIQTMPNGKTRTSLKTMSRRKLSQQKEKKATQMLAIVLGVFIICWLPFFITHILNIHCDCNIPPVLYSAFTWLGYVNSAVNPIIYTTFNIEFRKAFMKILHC

Ki [nM] | SMILES
104 | COc1ccccc1N1CCN(CCCCN2C(=O)NC3(CCc4ccccc43)C2=O)CC1 (stereo unspecified)
59 | COc1ccccc1N1CCN(CCCCN2C(=O)NC3(CCCc4ccccc43)C2=O)CC1 (stereo unspecified)
1100 | O=C1NC2(CCCc3ccccc32)C(=O)N1CCCCN1CCN(c2cccc(Cl)c2)CC1 (stereo unspecified)
539 | O=C1NC2(CCc3ccccc32)C(=O)N1CCCCN1CCN(c2cccc(Cl)c2)CC1 (stereo unspecified)

biological target: T1, 5-hydroxytryptamine receptor 1A (Rattus norvegicus, UniProt P19327); experiment: Displacement of [3H]-8-OH-DPAT from 5-HT1A receptor in rat hippocampal membrane by liquid scintillation analysis; format: cell membranes, Hippocampus
T1 sequence (P19327 whole entry): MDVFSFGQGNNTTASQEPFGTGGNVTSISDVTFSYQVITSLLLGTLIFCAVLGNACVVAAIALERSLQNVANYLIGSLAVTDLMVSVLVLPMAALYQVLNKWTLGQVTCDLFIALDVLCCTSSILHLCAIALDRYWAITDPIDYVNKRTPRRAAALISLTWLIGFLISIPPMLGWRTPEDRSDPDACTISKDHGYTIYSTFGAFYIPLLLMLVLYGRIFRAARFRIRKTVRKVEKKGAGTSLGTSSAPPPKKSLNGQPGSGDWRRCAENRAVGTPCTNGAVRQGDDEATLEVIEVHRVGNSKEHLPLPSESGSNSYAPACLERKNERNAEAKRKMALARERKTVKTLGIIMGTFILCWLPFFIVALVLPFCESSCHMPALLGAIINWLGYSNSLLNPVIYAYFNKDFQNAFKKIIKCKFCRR
Outline: (§1)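 Native rat membranes were used: hippocampus with [3H]-8-OH-DPAT (170 Ci/mmol) and 5-HT for non-specific binding; cortex with [3H]-ketanserin (88.0 Ci/mmol) and methysergide; hypothalamus with [3H]-5-CT (34.5 Ci/mmol) and 5-HT. Compounds were tested in triplicate at 7–8 concentrations (10⁻¹¹–10⁻⁴ M). Read-out was liquid scintillation counting. Ki came from nonlinear regression with Cheng-Prusoff, as the mean of at least two experiments.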

Ki [nM] | SMILES
2.6 | COc1ccccc1N1CCN(CCCCN2C(=O)NC3(CCc4ccccc43)C2=O)CC1 (stereo unspecified)
2.2 | COc1ccccc1N1CCN(CCCCN2C(=O)NC3(CCCc4ccccc43)C2=O)CC1 (stereo unspecified)
15 | O=C1NC2(CCCc3ccccc32)C(=O)N1CCCCN1CCN(c2cccc(Cl)c2)CC1 (stereo unspecified)
12 | O=C1NC2(CCc3ccccc32)C(=O)N1CCCCN1CCN(c2cccc(Cl)c2)CC1 (stereo unspecified)

biological target: 5-hydroxytryptamine receptor 2A (Rattus norvegicus, UniProt P14842); experiment: Displacement of [3H]ketanserin from 5-HT2A receptor in rat cortical membrane by liquid scintillation analysis; format: cell membranes; outline: as §1
Sequence (P14842 whole entry): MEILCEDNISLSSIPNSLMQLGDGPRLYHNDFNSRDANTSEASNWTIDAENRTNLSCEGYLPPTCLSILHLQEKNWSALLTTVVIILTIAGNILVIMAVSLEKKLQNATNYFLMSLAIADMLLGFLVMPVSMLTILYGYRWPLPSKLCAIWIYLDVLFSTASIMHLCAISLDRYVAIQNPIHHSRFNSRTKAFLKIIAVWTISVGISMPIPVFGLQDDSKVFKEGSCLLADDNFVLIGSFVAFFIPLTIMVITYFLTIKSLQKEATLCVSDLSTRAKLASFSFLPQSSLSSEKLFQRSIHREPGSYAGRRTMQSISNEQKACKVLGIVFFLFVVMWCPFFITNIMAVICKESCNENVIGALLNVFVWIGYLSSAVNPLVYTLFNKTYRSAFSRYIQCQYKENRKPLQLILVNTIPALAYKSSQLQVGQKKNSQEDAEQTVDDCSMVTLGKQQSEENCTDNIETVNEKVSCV

Ki [nM] | SMILES
98 | COc1ccccc1N1CCN(CCCCN2C(=O)NC3(CCc4ccccc43)C2=O)CC1 (stereo unspecified)
59 | COc1ccccc1N1CCN(CCCCN2C(=O)NC3(CCCc4ccccc43)C2=O)CC1 (stereo unspecified)
27 | O=C1NC2(CCCc3ccccc32)C(=O)N1CCCCN1CCN(c2cccc(Cl)c2)CC1 (stereo unspecified)
21 | O=C1NC2(CCc3ccccc32)C(=O)N1CCCCN1CCN(c2cccc(Cl)c2)CC1 (stereo unspecified)

biological target: 5-hydroxytryptamine receptor 7 (Rattus norvegicus, UniProt P32305); experiment: Displacement of [3H]-5-CT from 5-HT7 receptor in rat hypothalamic membrane by liquid scintillation analysis; format: cell membranes; outline: as §1
Sequence (P32305 whole entry): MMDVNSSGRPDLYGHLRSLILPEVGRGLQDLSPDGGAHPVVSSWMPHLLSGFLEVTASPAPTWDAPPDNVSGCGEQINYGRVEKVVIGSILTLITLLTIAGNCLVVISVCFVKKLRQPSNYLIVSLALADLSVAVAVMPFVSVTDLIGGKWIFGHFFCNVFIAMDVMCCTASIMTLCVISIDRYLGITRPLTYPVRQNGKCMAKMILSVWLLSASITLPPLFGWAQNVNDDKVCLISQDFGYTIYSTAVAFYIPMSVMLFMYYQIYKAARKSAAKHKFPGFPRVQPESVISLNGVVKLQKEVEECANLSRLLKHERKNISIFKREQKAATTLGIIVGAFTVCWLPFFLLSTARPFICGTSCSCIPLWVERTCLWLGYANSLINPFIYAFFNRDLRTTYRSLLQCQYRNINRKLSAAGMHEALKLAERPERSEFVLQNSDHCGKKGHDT

Ki [nM] | SMILES
71 | COc1ccccc1N1CCN(CCCCN2C(=O)NC3(CCc4ccccc43)C2=O)CC1 (stereo unspecified)
47 | COc1ccccc1N1CCN(CCCCN2C(=O)NC3(CCCc4ccccc43)C2=O)CC1 (stereo unspecified)
37 | O=C1NC2(CCCc3ccccc32)C(=O)N1CCCCN1CCN(c2cccc(Cl)c2)CC1 (stereo unspecified)
27 | O=C1NC2(CCc3ccccc32)C(=O)N1CCCCN1CCN(c2cccc(Cl)c2)CC1 (stereo unspecified)

biological target: D(1A) dopamine receptor (Homo sapiens) (UniProt P21728); experiment: Displacement of [3H]SCH23390 from human D1 receptor expressed in CHO cells at 1 uM by scintillation counting analysis; format: cell-based
Sequence (P21728 whole entry): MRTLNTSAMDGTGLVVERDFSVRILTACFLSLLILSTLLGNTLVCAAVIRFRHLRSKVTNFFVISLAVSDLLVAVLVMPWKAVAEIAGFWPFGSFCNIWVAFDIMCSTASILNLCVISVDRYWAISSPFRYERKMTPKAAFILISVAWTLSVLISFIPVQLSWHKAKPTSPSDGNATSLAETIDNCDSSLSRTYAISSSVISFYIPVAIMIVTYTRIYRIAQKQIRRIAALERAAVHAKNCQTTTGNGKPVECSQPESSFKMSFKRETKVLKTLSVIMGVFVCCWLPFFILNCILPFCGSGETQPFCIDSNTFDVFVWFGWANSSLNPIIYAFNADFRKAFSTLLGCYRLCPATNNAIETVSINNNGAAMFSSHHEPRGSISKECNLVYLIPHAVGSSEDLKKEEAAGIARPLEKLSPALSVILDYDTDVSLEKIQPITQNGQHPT
Outline: (§2)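 Extended binding screen run by a contract lab. Receptors were cloned human: 5-HT1A, 5-HT2A, 5-HT2C and H1 in HEK-293 cells; D1, α1, α2C and M3 in CHO cells; 5-HT6/7 and D2/3/4 in CHO cells. Radioligand displacement was done at a single 1.0E-06 concentration in duplicate. Results are mean % inhibition of control specific binding.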

inhibition [%] | SMILES
68 | COc1ccccc1N1CCN(CCCCN2C(=O)NC3(CCc4ccccc43)C2=O)CC1 (stereo unspecified)
87 | COc1ccccc1N1CCN(CCCCN2C(=O)NC3(CCCc4ccccc43)C2=O)CC1 (stereo unspecified)
95 | O=C1NC2(CCCc3ccccc32)C(=O)N1CCCCN1CCN(c2cccc(Cl)c2)CC1 (stereo unspecified)
91 | O=C1NC2(CCc3ccccc32)C(=O)N1CCCCN1CCN(c2cccc(Cl)c2)CC1 (stereo unspecified)

biological target: D(2) dopamine receptor (Homo sapiens) (UniProt P14416); experiment: Displacement of [3H]methylspiperione from human D2 receptor expressed in CHO cells at 1 uM by scintillation counting analysis; format: cell-based; outline: as §2
Sequence (P14416 whole entry): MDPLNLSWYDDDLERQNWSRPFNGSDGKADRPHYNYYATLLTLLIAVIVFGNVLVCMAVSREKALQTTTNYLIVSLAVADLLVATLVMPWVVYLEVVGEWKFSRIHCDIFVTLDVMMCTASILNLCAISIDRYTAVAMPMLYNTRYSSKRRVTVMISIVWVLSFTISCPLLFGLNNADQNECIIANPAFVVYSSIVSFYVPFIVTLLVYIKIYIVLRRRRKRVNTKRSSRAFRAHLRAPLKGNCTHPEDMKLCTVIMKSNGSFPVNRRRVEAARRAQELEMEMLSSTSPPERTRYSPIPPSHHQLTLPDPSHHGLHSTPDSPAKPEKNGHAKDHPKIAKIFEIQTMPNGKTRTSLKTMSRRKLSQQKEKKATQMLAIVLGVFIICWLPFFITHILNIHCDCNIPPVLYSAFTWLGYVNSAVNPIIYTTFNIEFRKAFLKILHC

inhibition [%] | SMILES
96 | COc1ccccc1N1CCN(CCCCN2C(=O)NC3(CCc4ccccc43)C2=O)CC1 (stereo unspecified)
97 | COc1ccccc1N1CCN(CCCCN2C(=O)NC3(CCCc4ccccc43)C2=O)CC1 (stereo unspecified)
77 | O=C1NC2(CCCc3ccccc32)C(=O)N1CCCCN1CCN(c2cccc(Cl)c2)CC1 (stereo unspecified)
75 | O=C1NC2(CCc3ccccc32)C(=O)N1CCCCN1CCN(c2cccc(Cl)c2)CC1 (stereo unspecified)

biological target: T2, D(4) dopamine receptor (Homo sapiens) (UniProt P21917); experiment: Displacement of [3H]methylspiperione from human D4 receptor expressed in CHO cells at 1 uM by scintillation counting analysis; format: cell-based; outline: as §2
T2 sequence (whole entry): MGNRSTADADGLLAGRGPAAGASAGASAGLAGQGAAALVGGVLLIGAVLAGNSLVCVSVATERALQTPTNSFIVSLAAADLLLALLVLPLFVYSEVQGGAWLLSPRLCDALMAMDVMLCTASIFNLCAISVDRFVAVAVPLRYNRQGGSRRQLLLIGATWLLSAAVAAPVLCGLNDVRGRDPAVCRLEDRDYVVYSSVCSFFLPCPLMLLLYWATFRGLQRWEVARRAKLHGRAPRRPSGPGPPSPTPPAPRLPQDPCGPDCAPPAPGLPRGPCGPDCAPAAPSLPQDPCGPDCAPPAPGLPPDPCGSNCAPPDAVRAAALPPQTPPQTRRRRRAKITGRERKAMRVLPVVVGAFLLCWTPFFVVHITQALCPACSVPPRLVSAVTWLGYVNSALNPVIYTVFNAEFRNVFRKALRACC

inhibition [%] | SMILES
95 | COc1ccccc1N1CCN(CCCCN2C(=O)NC3(CCc4ccccc43)C2=O)CC1 (stereo unspecified)
98 | COc1ccccc1N1CCN(CCCCN2C(=O)NC3(CCCc4ccccc43)C2=O)CC1 (stereo unspecified)
93 | O=C1NC2(CCCc3ccccc32)C(=O)N1CCCCN1CCN(c2cccc(Cl)c2)CC1 (stereo unspecified)
90 | O=C1NC2(CCc3ccccc32)C(=O)N1CCCCN1CCN(c2cccc(Cl)c2)CC1 (stereo unspecified)

biological target: T3, 5-hydroxytryptamine receptor 1A (Homo sapiens) (UniProt P08908); experiment: Displacement of [3H]-8-OH-DPAT from human cloned 5HT1A receptor expressed in HEK293 cells at 1 uM by scintillation counting analysis; format: cell-based; outline: as §2
T3 sequence (whole entry): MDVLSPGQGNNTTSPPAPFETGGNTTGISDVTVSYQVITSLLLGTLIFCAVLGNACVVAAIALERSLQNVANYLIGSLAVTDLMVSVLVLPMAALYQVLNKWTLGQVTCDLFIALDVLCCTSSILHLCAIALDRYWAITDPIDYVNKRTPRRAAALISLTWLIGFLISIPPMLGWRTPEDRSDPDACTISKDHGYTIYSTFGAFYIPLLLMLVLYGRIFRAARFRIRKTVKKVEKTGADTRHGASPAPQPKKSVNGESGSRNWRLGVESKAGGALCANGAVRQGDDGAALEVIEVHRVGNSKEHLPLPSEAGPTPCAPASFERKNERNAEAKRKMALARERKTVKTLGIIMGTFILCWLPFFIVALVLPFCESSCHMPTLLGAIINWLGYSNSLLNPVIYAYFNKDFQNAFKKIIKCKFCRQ

inhibition [%] | SMILES
103 | COc1ccccc1N1CCN(CCCCN2C(=O)NC3(CCc4ccccc43)C2=O)CC1 (stereo unspecified)
98 | COc1ccccc1N1CCN(CCCCN2C(=O)NC3(CCCc4ccccc43)C2=O)CC1 (stereo unspecified)
99 | O=C1NC2(CCCc3ccccc32)C(=O)N1CCCCN1CCN(c2cccc(Cl)c2)CC1 (stereo unspecified)
103 | O=C1NC2(CCc3ccccc32)C(=O)N1CCCCN1CCN(c2cccc(Cl)c2)CC1 (stereo unspecified)

biological target: 5-hydroxytryptamine receptor 2A (Homo sapiens) (UniProt P28223); experiment: Displacement of [3H]ketanserin from human cloned 5HT2A receptor expressed in HEK293 cells at 1uM by scintillation counting analysis; format: cell-based; outline: as §2
Sequence (P28223 whole entry): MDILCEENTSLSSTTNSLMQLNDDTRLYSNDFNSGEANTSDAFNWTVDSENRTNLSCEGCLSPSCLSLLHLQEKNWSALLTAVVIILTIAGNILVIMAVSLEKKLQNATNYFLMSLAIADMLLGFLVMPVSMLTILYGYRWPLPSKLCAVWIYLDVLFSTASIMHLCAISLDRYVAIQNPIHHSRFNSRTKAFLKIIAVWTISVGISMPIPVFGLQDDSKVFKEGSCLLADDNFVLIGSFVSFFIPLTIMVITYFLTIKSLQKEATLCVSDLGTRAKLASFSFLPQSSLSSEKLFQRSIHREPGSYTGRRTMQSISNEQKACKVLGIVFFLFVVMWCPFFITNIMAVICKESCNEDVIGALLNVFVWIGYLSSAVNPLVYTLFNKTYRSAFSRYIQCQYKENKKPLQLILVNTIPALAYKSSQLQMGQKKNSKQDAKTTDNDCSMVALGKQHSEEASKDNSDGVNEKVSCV

inhibition [%] | SMILES
100 | COc1ccccc1N1CCN(CCCCN2C(=O)NC3(CCc4ccccc43)C2=O)CC1 (stereo unspecified)
69 | COc1ccccc1N1CCN(CCCCN2C(=O)NC3(CCCc4ccccc43)C2=O)CC1 (stereo unspecified)
95 | O=C1NC2(CCCc3ccccc32)C(=O)N1CCCCN1CCN(c2cccc(Cl)c2)CC1 (stereo unspecified)
98 | O=C1NC2(CCc3ccccc32)C(=O)N1CCCCN1CCN(c2cccc(Cl)c2)CC1 (stereo unspecified)

biological target: 5-hydroxytryptamine receptor 6 (Homo sapiens) (UniProt P50406); experiment: Displacement of [3H]LSD from human 5HT6 receptor expressed in CHO cells at 1 uM by scintillation counting analysis; format: cell-based; outline: as §2
Sequence (P50406 whole entry): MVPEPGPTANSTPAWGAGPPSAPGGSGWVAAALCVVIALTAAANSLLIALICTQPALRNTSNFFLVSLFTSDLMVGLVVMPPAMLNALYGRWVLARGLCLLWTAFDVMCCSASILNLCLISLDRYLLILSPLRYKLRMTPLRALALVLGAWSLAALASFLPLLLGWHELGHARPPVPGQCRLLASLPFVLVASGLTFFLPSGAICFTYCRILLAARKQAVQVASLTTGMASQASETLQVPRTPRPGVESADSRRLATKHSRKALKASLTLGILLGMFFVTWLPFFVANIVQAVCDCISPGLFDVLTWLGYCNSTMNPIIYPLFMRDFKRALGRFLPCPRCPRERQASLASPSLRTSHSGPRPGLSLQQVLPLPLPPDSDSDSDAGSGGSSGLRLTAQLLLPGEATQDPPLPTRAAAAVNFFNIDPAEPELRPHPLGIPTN

inhibition [%] | SMILES
3 | COc1ccccc1N1CCN(CCCCN2C(=O)NC3(CCc4ccccc43)C2=O)CC1 (stereo unspecified)
29 | COc1ccccc1N1CCN(CCCCN2C(=O)NC3(CCCc4ccccc43)C2=O)CC1 (stereo unspecified)
37 | O=C1NC2(CCCc3ccccc32)C(=O)N1CCCCN1CCN(c2cccc(Cl)c2)CC1 (stereo unspecified)
23 | O=C1NC2(CCc3ccccc32)C(=O)N1CCCCN1CCN(c2cccc(Cl)c2)CC1 (stereo unspecified)

biological target: 5-hydroxytryptamine receptor 7 (Homo sapiens) (UniProt P34969); experiment: Displacement of [3H]LSD from human 5HT7 receptor expressed in CHO cells at 1 uM by scintillation counting analysis; format: cell-based; outline: as §2
Sequence (P34969 whole entry): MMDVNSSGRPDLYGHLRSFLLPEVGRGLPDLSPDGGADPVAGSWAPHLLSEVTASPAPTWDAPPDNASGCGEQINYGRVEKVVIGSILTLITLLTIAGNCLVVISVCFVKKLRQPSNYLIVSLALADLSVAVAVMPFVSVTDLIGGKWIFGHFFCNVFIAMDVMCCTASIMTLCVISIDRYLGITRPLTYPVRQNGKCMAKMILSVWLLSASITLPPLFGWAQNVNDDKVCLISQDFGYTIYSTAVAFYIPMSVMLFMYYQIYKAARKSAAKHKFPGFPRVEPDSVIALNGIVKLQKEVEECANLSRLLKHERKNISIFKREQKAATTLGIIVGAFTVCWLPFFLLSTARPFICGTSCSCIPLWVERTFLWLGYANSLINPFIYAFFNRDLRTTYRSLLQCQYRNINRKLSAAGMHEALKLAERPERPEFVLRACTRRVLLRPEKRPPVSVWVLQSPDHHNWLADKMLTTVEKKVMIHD

inhibition [%] | SMILES
98 | COc1ccccc1N1CCN(CCCCN2C(=O)NC3(CCc4ccccc43)C2=O)CC1 (stereo unspecified)
99 | COc1ccccc1N1CCN(CCCCN2C(=O)NC3(CCCc4ccccc43)C2=O)CC1 (stereo unspecified)
100 | O=C1NC2(CCCc3ccccc32)C(=O)N1CCCCN1CCN(c2cccc(Cl)c2)CC1 (stereo unspecified)
99 | O=C1NC2(CCc3ccccc32)C(=O)N1CCCCN1CCN(c2cccc(Cl)c2)CC1 (stereo unspecified)

biological target: Adrenergic receptor alpha-1 (Homo sapiens) (UniProt P35348+P25100+P35368); experiment: Displacement of [3H]prazosin from human alpha1-adrenergic receptor expressed in CHO cells at 1 uM by scintillation counting analysis; format: cell-based; outline: as §2

inhibition [%] | SMILES
98 | COc1ccccc1N1CCN(CCCCN2C(=O)NC3(CCc4ccccc43)C2=O)CC1 (stereo unspecified)
99 | COc1ccccc1N1CCN(CCCCN2C(=O)NC3(CCCc4ccccc43)C2=O)CC1 (stereo unspecified)
94 | O=C1NC2(CCCc3ccccc32)C(=O)N1CCCCN1CCN(c2cccc(Cl)c2)CC1 (stereo unspecified)
96 | O=C1NC2(CCc3ccccc32)C(=O)N1CCCCN1CCN(c2cccc(Cl)c2)CC1 (stereo unspecified)

biological target: Muscarinic acetylcholine receptor M3 (Homo sapiens) (UniProt P20309); experiment: Displacement of [3H]-4-DAMP from human muscarinic M3 receptor expressed in CHO cells at 1 uM by scintillation counting analysis; format: cell-based; outline: as §2
Sequence (P20309 whole entry, looked up): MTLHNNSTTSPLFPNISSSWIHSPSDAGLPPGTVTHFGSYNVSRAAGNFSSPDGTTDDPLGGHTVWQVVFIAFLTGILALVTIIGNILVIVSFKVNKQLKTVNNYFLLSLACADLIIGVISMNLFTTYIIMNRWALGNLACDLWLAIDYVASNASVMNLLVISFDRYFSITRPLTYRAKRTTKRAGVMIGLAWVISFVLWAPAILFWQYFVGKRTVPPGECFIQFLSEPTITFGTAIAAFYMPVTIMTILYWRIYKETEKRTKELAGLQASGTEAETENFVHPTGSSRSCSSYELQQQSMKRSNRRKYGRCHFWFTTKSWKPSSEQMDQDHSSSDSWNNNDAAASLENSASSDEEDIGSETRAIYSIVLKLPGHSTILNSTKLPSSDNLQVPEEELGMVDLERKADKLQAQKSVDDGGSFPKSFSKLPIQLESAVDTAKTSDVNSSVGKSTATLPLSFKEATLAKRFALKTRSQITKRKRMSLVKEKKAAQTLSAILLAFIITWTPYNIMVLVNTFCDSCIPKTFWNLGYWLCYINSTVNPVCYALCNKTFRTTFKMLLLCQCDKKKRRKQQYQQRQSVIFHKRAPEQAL

inhibition [%] | SMILES
5 | COc1ccccc1N1CCN(CCCCN2C(=O)NC3(CCc4ccccc43)C2=O)CC1 (stereo unspecified)
-6 | COc1ccccc1N1CCN(CCCCN2C(=O)NC3(CCCc4ccccc43)C2=O)CC1 (stereo unspecified)
3 | O=C1NC2(CCCc3ccccc32)C(=O)N1CCCCN1CCN(c2cccc(Cl)c2)CC1 (stereo unspecified)
5 | O=C1NC2(CCc3ccccc32)C(=O)N1CCCCN1CCN(c2cccc(Cl)c2)CC1 (stereo unspecified)

biological target: Histamine H1 receptor (Homo sapiens) (UniProt P35367); experiment: Displacement of [3H]-pyrilamine from human cloned H1 receptor expressed in HEK293 cells at 1 uM by scintillation counting analysis; format: cell-based; outline: as §2
Sequence (P35367 whole entry): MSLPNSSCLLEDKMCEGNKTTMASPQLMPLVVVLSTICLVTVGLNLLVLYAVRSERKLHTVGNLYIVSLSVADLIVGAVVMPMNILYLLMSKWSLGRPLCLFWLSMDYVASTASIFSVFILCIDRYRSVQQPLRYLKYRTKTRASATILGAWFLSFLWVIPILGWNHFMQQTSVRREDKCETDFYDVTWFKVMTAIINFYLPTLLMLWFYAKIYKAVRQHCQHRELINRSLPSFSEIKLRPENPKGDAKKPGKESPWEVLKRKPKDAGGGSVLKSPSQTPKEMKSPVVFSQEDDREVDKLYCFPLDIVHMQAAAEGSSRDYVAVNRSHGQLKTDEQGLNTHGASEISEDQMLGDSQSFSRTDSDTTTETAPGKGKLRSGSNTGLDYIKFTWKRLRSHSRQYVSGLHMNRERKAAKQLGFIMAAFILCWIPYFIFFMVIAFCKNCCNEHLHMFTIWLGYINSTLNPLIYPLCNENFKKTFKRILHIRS

inhibition [%] | SMILES
94 | COc1ccccc1N1CCN(CCCCN2C(=O)NC3(CCc4ccccc43)C2=O)CC1 (stereo unspecified)
99 | COc1ccccc1N1CCN(CCCCN2C(=O)NC3(CCCc4ccccc43)C2=O)CC1 (stereo unspecified)
102 | O=C1NC2(CCCc3ccccc32)C(=O)N1CCCCN1CCN(c2cccc(Cl)c2)CC1 (stereo unspecified)
101 | O=C1NC2(CCc3ccccc32)C(=O)N1CCCCN1CCN(c2cccc(Cl)c2)CC1 (stereo unspecified)
